Legend:
ryanodine receptor (RyR) = details: ref Pessah et al., 2006; cited from earlier work
liver tissue slices [1] = assay: Formation of hydroxylated PCB 136 metabolites in liver tissue slices; type: in vitro ADME, Sprague-Dawley rats; details: for ΣOH-PCB as percent of PCB 136: PCB 136 5 μM (10 nmol), 2 h, slices plus medium
liver tissue slices [2] = assay: PCB 136 levels and partitioning in liver tissue slice incubations; type: in vitro ADME, Sprague-Dawley rats
Method in brief: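 Two liver slices were placed in 2 mL K-H buffer and given test compound (final 5 μM; 10 nmol per incubation; DMSO) for 2 h at 37 °C, 5% CO2/95% air. Slices were washed in cold buffer and homogenized. Medium and homogenate were quantified by GC-63Ni-μECD (DB1-MS column); calibration was linear over 1–1000 ng/mL. Slice levels are per mg protein and as % of dose. n=2 or 3 animals, triplicate incubations, mean ± SD.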

[3] = system: hippocampal slice cultures; assay: Propidium iodide; type: cell-based, Sprague Dawley rats (PND4 pups)
liver tissue slices [4] = assay: Liver slice viability; type: cell-based, Sprague-Dawley rats
Method in brief: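 Liver slices came from adult rats, either naive or pretreated with PB or DEX, taken 24 h after the last dose into cold Krebs-Henseleit buffer, pH 7.5. Two slices per vial in 2 mL buffer received test compound (final 5 μM) or DMSO, 2 h, 37 °C, 5 % CO2/95 % air. LDH in medium and homogenate gave % release = A1×D1/(A1×D1+A2×D2); viable was <30 %.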

[5] = system: hippocampal slice cultures; assay: LDH release in hippocampal slice cultures; type: cell-based, Sprague Dawley rats (PND4 pups); details: PCB 136 ≤ 5 μM for 14 d
Method in brief: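 Hippocampi from PND4 pups of timed-pregnant Sprague Dawley rats were cultured as slices. From 5 DIV, racemic test compound or vehicle (0.1 % DMSO) was added to 1 mL medium, renewed every 2 days for 14 days. LDH release was measured with a membrane-integrity fluorescence kit. Mean ± SEM, n = 2 wells per group.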

[6] = system: hippocampal tissue slices; assay: PCB 136 levels in hippocampal tissue slice cultures relative to medium; type: in vitro ADME, Sprague Dawley rats (PND4 pups); details: for Medium-to-tissue slice ratio of PCB 136: day 14
Method in brief: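 Hippocampi from PND4 rat pups were cultured as slices. From 5 DIV, racemic test compound (5 μM; vehicle 0.1% DMSO) was added to 1 mL medium per well, renewed every 2 days for 14 days. Medium from each change and slices at day 14 were stored at −20 °C and analysed. The medium-to-slice ratio was taken at day 14.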

CYP3A2 = assay: Hepatic P450 transcript levels; type: in vivo, Sprague-Dawley rats; details: liver slices from male rats
CYP1A2 = assay: Hepatic P450 transcript levels; type: in vivo, Sprague-Dawley rats; details: liver slices from male rats
[7] = Effect of inducer treatment on body and liver weights of rats; type: in vivo, Sprague-Dawley rats; details: i.p. inducer treatment
[8] = DEX-treated female rats, PCB 136 5 μM (10 nmol), 2 h, 37°C
[9] = DEX-treated male rats, PCB 136 5 μM (10 nmol), 2 h, 37°C
[10] = PB-treated female rats, PCB 136 5 μM (10 nmol), 2 h, 37°C
[11] = PB-treated male rats, PCB 136 5 μM (10 nmol), 2 h, 37°C
[12] = naïve control (CTL) female rats, PCB 136 5 μM (10 nmol), 2 h, 37°C
[13] = naïve control (CTL) male rats, PCB 136 5 μM (10 nmol), 2 h, 37°C

In the case of `Clc1ccc(Cl)c(-c2c(Cl)ccc(Cl)c2Cl)c1Cl` [PCB 136, 2,2′,3,3′,6,6′-hexachlorobiphenyl], the “RyR activity / sensitization” value (ryanodine receptor (RyR)) is given as “RyR active”, the “ΣOH-PCB as percent of PCB 136” value (liver tissue slices [1]; DEX-treated female rats) is given as 2.7 ± 1.3% and the “ΣOH-PCB as percent of PCB 136” value (liver tissue slices [1]; PB-treated female rats) is given as 5.3 ± 1.1%. The “ΣOH-PCB as percent of PCB 136” value (liver tissue slices [1]; PB-treated male rats) was 11 ± 2.7%, the “Percent of total PCB 136 metabolized to OH-PCBs” value (liver tissue slices [1]; liver slices from female rats, within 2 h) was no more than 5% and the “Percent of total PCB converted to OH-PCBs” value (liver tissue slices [1]; liver slices from male rats) was “at least 11%”. The “ΣOH-PCB as percent of PCB 136” value (liver tissue slices [1]; naïve control (CTL) male rats) was 1.1 ± 0.4%, the “PCB 136 in medium” value (liver tissue slices [2]; [8]) was 6.7 ± 0.7 nmol and the “PCB 136 in tissue slices” value (liver tissue slices [2]; [8]) was 2.1 ± 0.3 nmol. For the same compound, the “PCB 136 in tissue slices” value (liver tissue slices [2]; DEX-treated female rats, PCB 136 5 μM, 2 h) was 42 ± 14 ng/mg protein, the “PCB 136 in medium” value (liver tissue slices [2]; [9]) was 5.7 ± 0.3 nmol and the “PCB 136 in tissue slices” value (liver tissue slices [2]; [9]) was 1.8 ± 0.4 nmol. The “PCB 136 in tissue slices” value (liver tissue slices [2]; DEX-treated male rats, PCB 136 5 μM, 2 h) was 27 ± 7 ng/mg protein, the “PCB 136 in medium” value (liver tissue slices [2]; [10]) was 9.5 ± 0.5 nmol and the “PCB 136 in tissue slices” value (liver tissue slices [2]; [10]) was 2.5 ± 0.4 nmol. The “PCB 136 in tissue slices” value (liver tissue slices [2]; PB-treated female rats, PCB 136 5 μM, 2 h) was 53 ± 10 ng/mg protein, the “PCB 136 in medium” value (liver tissue slices [2]; [11]) was 8.6 ± 0.4 nmol and the “PCB 136 in tissue slices” value (liver tissue slices [2]; [11]) was 1.3 ± 0.3 nmol. For the same compound, the “PCB 136 in tissue slices” value (liver tissue slices [2]; PB-treated male rats, PCB 136 5 μM, 2 h) was 21 ± 6 ng/mg protein, the “Percent of total PCB 136 associated with liver tissue slices” value (liver tissue slices [2]; both sexes, all treatment groups) was 13–25% and the “PCB 136 in tissue slices as percent of total PCB 136 dose added” value (liver tissue slices [2]; female liver slices, 2 h) was 21–25%. The “PCB 136 in tissue slices as percent of total PCB 136 dose” value (liver tissue slices [2]; male liver slices, 2 h) was 13–23%, the “PCB 136 in medium” value (liver tissue slices [2]; [12]) was 8.5 ± 0.1 nmol and the “PCB 136 in tissue slices” value (liver tissue slices [2]; [12]) was 2.4 ± 0.5 nmol. For the same compound, the “PCB 136 in tissue slices” value (liver tissue slices [2]; naïve control (CTL) female rats, PCB 136 5 μM, 2 h) was 45 ± 15 ng/mg protein, the “PCB 136 in medium” value (liver tissue slices [2]; [13]) was 6.3 ± 0.3 nmol and the “PCB 136 in tissue slices” value (liver tissue slices [2]; [13]) was 2.3 ± 0.1 nmol. The “PCB 136 in tissue slices” value (liver tissue slices [2]; naïve control (CTL) male rats, PCB 136 5 μM, 2 h) was 33 ± 5 ng/mg protein, the “PI uptake (confocal images)” value ([3]; PCB 136 at 5 μM for 14 days vs vehicle) was “no significant differences” and the PI uptake ([3]; racemic PCB 136 at 5 or 10 μM, 3 d exposure from 5 DIV, vs vehicle) was “had no significant effect on PI uptake”. For the same compound, the “Acute toxicity to liver slices” value (liver tissue slices [4]; 2 h incubation with PCB 136 at 5 μM) was “not acutely toxic”, the “LDH release to the medium” value (liver tissue slices [4]; all slices used in the PCB 136 metabolism experiments, 2 h incubation) was 13.2 ± 6.6% and the LDH release (liver tissue slices [4]; slices treated with PCB 136 5 μM, 2 h) was 13.1 ± 6.6%. The “LDH release relative to vehicle controls” value [5] was “did not significantly alter LDH release”, the “PCB 136 in slices as percent of the PCB 136 (1.8 μg) added on day 12” value ([6]; female pups) was 1.5 ± 0.8% and the “Average PCB 136 amount associated with the tissue slices” value ([6]; female pups, after 14 days) was 27 ± 15 ng. The “Medium-to-tissue slice ratio of PCB 136” value ([6]; female pups) was 24 ± 8, the “PCB 136 in slices as percent of total PCB dose added” value ([6]; female pups, total dose 12.6 μg) was 0.2% and the “PCB 136 in slices as percent of the PCB 136 (1.8 μg) added on day 12” value ([6]; male pups) was 1.8 ± 0.3%. The “PCB 136 amount associated with tissue slices” value ([6]; male pups, after 14 days) was 32 ± 6 ng, the “Medium-to-tissue slice ratio of PCB 136” value ([6]; male pups) was 26 ± 10 and the “PCB 136 in slices as percent of total PCB dose” value ([6]; male pups, total dose 12.6 μg) was 0.3%. The “Average PCB 136 concentration in the incubation medium” value ([6]; slice cultures from female pups, 5 μM racemic PCB 136, 14 days) was 830 ± 80 ng/mL and the “Average PCB 136 levels in the incubation medium” value ([6]; slice cultures from male pups, 5 μM racemic PCB 136, 14 days) was 570 ± 220 ng/mL.
In the case of `CCC1(c2ccccc2)C(=O)NC(=O)NC1=O` [Phenobarbital (PB), phenobarbital], the “CYP3A2 transcript level vs CTL” value (CYP3A2) is reported as “significantly induced by DEX but not PB”, the “CYP1A2 transcript level vs CTL” value (CYP1A2) is reported as “not changed” and the Liver weight ([7]; female rats) is reported as 10.1 ± 0.4 g. For the same compound, the “Liver-to-final body weight ratio” value ([7]; female rats) was 4.5 ± 0.2, the “Percent change in body weight” value ([7]; female rats) was 5.5 ± 1.3% and the Liver weight ([7]; male rats) was 16.0 ± 2.0 g. The “Liver-to-final body weight ratio” value ([7]; male rats) was 5.3 ± 0.9 and the “Percent change in body weight” value ([7]; male rats) was −2.0 ± 7.0%.

From paper PMC3878182 (Xenobiotica; the fate of foreign compounds in biological …, 2013)
